Test results: ChEMBL document CHEMBL2331394, “Neuroprotective effects of mercaptoethylleonurine and mercaptoethylguanidine analogs on hydrogen peroxide-induced apoptosis in human neuronal SH-SY5Y cells” (Bioorg Med Chem Lett, 2013)
Calls of active or inactive are those of the source. The rule behind the calls is not given here.

Assays:
[1] = Neuroprotective activity in human SH-SY5Y cells assessed as reduction of H2O2-induced apoptosis at 5 uM after 24 hrs by MTT assay relative to control; type: functional, cell-based; parameters: scale not given: the % may be the effect or the level left
[2] = Neuroprotective activity in human SH-SY5Y cells assessed as reduction of H2O2-induced apoptosis at 25 uM after 24 hrs by MTT assay relative to control; type: functional, cell-based; parameters: scale not given: the % may be the effect or the level left
[3] = Neuroprotective activity in human SH-SY5Y cells assessed as reduction of H2O2-induced apoptosis at 50 uM after 24 hrs by MTT assay relative to control; type: functional, cell-based; parameters: scale not given: the % may be the effect or the level left
[4] = Cytotoxicity against human SH-SY5Y cells at 5 to 100 uM by MTT assay; type: cell-based
[5] = Neuroprotective activity in human SH-SY5Y cells assessed as reduction of H2O2-induced apoptosis at 5 mM after 24 hrs by MTT assay relative to N-acetyl-cysteine; type: functional, cell-based; parameters: scale not given: the % may be the effect or the level left
[6] = Neuroprotective activity in H2O2-stimulated human SH-SY5Y cells assessed as upregulation of Bax expression at 5 mM incubated for 4 hrs prior to H2O2 challenge measured after 12 hrs by Western blotting analysis; type: functional, cell-based; settings: in the assay text read “downregulation of Bax expression” for “upregulation of Bax expression”
Method in brief: (§1)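 SH-SY5Y cells pretreated 4 h with test agent (5, 25, 50 µM) or NAC (5 mM), then exposed to 100 µM H2O2 for 12 h. Bcl-2 and Bax quantified by Western blot densitometry against GAPDH. Mean ± SEM of at least three independent experiments, each in duplicate.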

[7] = Neuroprotective activity in H2O2-stimulated human SH-SY5Y cells assessed as downregulation of Bcl2 expression at 5 mM incubated for 4 hrs prior to H2O2 challenge measured after 12 hrs by Western blotting analysis; type: functional, cell-based; settings: in the assay text read “upregulation of Bcl2 expression” for “downregulation of Bcl2 expression”; method in brief: as §1
[8] = test system: SH-SY5Y; experiment: Inhibition of H2O2-induced ERK phosphorylation in human SH-SY5Y cells at 50 uM incubated for 4 hrs prior to H2O2 induction measured after 12 hrs by Western blotting analysis; type: cell-based
Method in brief: (§2)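 SH-SY5Y cells pretreated 4 h with 50 µM test agent, then stimulated with 100 µM H2O2 for the indicated periods before harvest. Phosphorylated Akt, JNK, ERK and p38 detected by Western blot, normalised to the corresponding total protein as loading control.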

[9] = target: MAP kinase p38 (Homo sapiens) (UniProt O15264+Q15759+Q16539+P53778); experiment: Inhibition of H2O2-induced p38 phosphorylation in human SH-SY5Y cells at 50 uM incubated for 4 hrs prior to H2O2 induction measured after 12 hrs by Western blotting analysis; type: cell-based; method in brief: as §2
[10] = target: c-Jun N-terminal kinase, JNK (Homo sapiens) (UniProt P45983+P53779+P45984); experiment: Inhibition of H2O2-induced JNK phosphorylation in human SH-SY5Y cells at 50 uM incubated for 4 hrs prior to H2O2 induction measured after 12 hrs by Western blotting analysis; type: cell-based; method in brief: as §2
[11] = test system: SH-SY5Y; experiment: Inhibition of H2O2-induced AKT phosphorylation in human SH-SY5Y cells at 50 uM incubated for 4 hrs prior to H2O2 induction measured after 12 hrs by Western blotting analysis; type: cell-based; method in brief: as §2
[12] = Neuroprotective activity in H2O2-stimulated human SH-SY5Y cells assessed as upregulation of Bax expression incubated for 4 hrs prior to H2O2 challenge measured after 12 hrs by Western blotting analysis; type: functional, cell-based; settings: in the assay text read “downregulation of Bax expression” for “upregulation of Bax expression”; method in brief: as §1
[13] = Neuroprotective activity in H2O2-stimulated human SH-SY5Y cells assessed as downregulation of Bcl2 expression incubated for 4 hrs prior to H2O2 challenge measured after 12 hrs by Western blotting analysis; type: functional, cell-based; settings: in the assay text read “upregulation of Bcl2 expression” for “downregulation of Bcl2 expression”; method in brief: as §1

| inhibition [9] | inhibition [10] | Compound | Activity [1] | Activity [2] | Activity [3] | Activity [4] | Activity [5] | Activity [6] | Activity [7] | inhibition [8] | inhibition [11] | Activity [12] | Activity [13] |
| --- | --- | --- | --- | --- | --- | --- | --- | --- | --- | --- | --- | --- | --- |
| – | – | COc1ccc(C(=O)OCCCCNC(=N)NCCS)cc1 | 42.4% | 37.5% | 48.6% | Non-toxic | 82.4% | – | – | – | – | – | – |
| – | – | N=C(NCCS)NCCCO | 67.2% | 81% | 82.1% | Non-toxic | 76.4% | – | – | – | – | – | – |
| – | – | COc1cc(OC)cc(C(=O)OCCCCNC(=N)NCCS)c1 | 62.1% | 63.5% | 66.1% | Non-toxic | 88.8% | – | – | – | – | – | – |
| – | – | CCC(O)CNC(=N)NCCS (configuration not stated) | 75.8% | 77.1% | 71.1% | Non-toxic | 88.8% | – | – | – | – | – | – |
| – | – | COc1cc(C(=O)OCCCCNC(=N)NCCS)cc(OC)c1O | 60.7% | 66.4% | 60.4% | Non-toxic | 88.8% | – | – | – | – | – | – |
| – | – | COc1cc(C(=O)OCCCNC(=N)NCCS)cc(OC)c1O | 78.8% | 83.3% | 93.3% | Non-toxic | 76.4% | – | – | – | – | – | – |
| – | – | CC(=O)N[C@@H](CS)C(=O)O | – | – | – | – | – | Active | Active | – | – | – | – |
| – | – | N=C(NCCS)NCCCCCO | 60% | 80.6% | 82.8% | Non-toxic | 76.4% | – | – | – | – | – | – |
| – | – | N=C(NCCN)NCCS | 66.3% | 75.4% | 79.2% | Non-toxic | 76.4% | – | – | – | – | – | – |
| – | – | CC(O)CNC(=N)NCCS (configuration not stated) | 77.1% | 67.3% | 65.5% | Non-toxic | 88.8% | – | – | – | – | – | – |
| – | – | N=C(NCCO)NCCS | 56.4% | 59.6% | 65.1% | Non-toxic | 76.4% | – | – | – | – | – | – |
| – | – | CC(CO)NC(=N)NCCS (configuration not stated) | 59.9% | 67.2% | 80% | Non-toxic | 88.8% | – | – | – | – | – | – |
| – | – | COc1cc(C(=O)OCCCCCCNC(=N)NCCS)cc(OC)c1O | 78.5% | 80.6% | 73.8% | Non-toxic | 88.8% | – | – | – | – | – | – |
| – | – | COc1cc(C(=O)OCCCCCNC(=N)NCCS)cc(OC)c1O | 53.9% | 59.9% | 65.9% | Non-toxic | 76.4% | – | – | – | – | – | – |
| – | – | COc1cc(C(=O)OC2CCC(NC(=N)NCCS)CC2)cc(OC)c1O (configuration not stated) | 76.4% | 67.2% | 65.9% | Non-toxic | 88.8% | – | – | – | – | – | – |
| – | – | N=C(NCCS)NC1CCC(O)CC1 (configuration not stated) | 31.6% | 38.6% | 30.4% | Non-toxic | 82.4% | – | – | – | – | – | – |
| – | – | N=C(NCCS)NCCCCCCO | 72.4% | 55.5% | 52.9% | Non-toxic | 82.4% | – | – | – | – | – | – |
| – | – | COc1cc(C(=O)OCCCCNC(=N)NCCS)cc(OC)c1OC | 32.5% | 49.4% | 49.1% | Non-toxic | 82.4% | – | – | – | – | – | – |
| – | – | N=C(NCCS)NCCCCO | 68% | 63.5% | 70.2% | Non-toxic | 82.4% | – | – | – | – | – | – |
| inactive | Active | N=C(NCCS)NCCCN | 77.3% | 84.3% | 96.5% | Non-toxic | 82.4% | – | – | inactive | Active | Dose-dependent effect | Dose-dependent effect |
| – | – | COc1cc(C(=O)OCCCCNC(=N)N)cc(OC)c1O | 76.7% | 38.5% | 46% | – | 82.4% | – | – | – | – | – | – |
